Measured values reported in ChEMBL document CHEMBL1137366, “Novel Schiff base copper complexes of quinoline-2 carboxaldehyde as proteasome inhibitors in human prostate cancer cells” (J Med Chem, 2006).
Each block holds one molecule with its values, some of them ahead of it. Activity calls are given as the source filed them. The calls are words filed in the database; no cut-off is given here.

How the values were obtained:
LNCaP [1] = experiment: Cytotoxicity against human LnCaP cell line by MTT assay after 72 hrs; format: functional, cell-based
Summary of the method: (§1)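 MTT growth-inhibition assay in prostate cancer cells. Cells were exposed to compounds for 72 h. IC50 was taken from the dose–response data.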

PC-3 = experiment: Cytotoxicity against human PC3 cell line by MTT assay after 72 hrs; format: functional, cell-based; details: PC-3, 72 h; summary of the method: as §1
LNCaP [2] = experiment: Induction of apoptosis in LnCaP cells assessed as PARP cleavage by Western blot analysis; format: functional, cell-based; details: Homo sapiens
LNCaP [3] = experiment: Inhibition in LnCaP cell line growth by ELISA apoptosis assay upto 20 uM; format: functional, cell-based; details: Homo sapiens
Summary of the method: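 Apoptotic cell death in LNCaP cells measured by histone/DNA ELISA. Cells were treated for 72 h at 10 and 20 µM and compared with a control.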

[4] = target: T1, Proteasome Macropain subunit MB1 (Homo sapiens, UniProt P28074); experiment: Inhibition of chymotrypsin-like activity of proteasome in intact LnCaP cells; format: cell-based
T1 sequence (P28074 whole entry): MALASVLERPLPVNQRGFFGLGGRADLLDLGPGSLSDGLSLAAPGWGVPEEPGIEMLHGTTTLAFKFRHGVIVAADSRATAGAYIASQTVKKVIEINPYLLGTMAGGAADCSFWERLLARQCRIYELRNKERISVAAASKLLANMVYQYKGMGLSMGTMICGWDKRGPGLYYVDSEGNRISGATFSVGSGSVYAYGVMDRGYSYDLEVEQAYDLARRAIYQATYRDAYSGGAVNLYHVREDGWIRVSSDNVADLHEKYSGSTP
Summary of the method: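 Intact LNCaP cells were treated, then whole-cell extracts were assayed for proteasome chymotrypsin-like activity. CuCl2 alone served as control. IC50 values were derived.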

LNCaP [5] = experiment: Induction of apoptosis in LnCaP cells measured by hydrogen peroxide assay; format: functional, cell-based; details: Homo sapiens
Summary of the method: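 LNCaP cells were treated for 24 h at 4, 7 and 10 µM. H2O2 was then measured with the Amplex Red hydrogen peroxide kit at time points from 1 to 6 h. Absorbance was normalized to control.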

IC50 [4]: ≥ 10 µM
Structure (SMILES): NC(=S)N/N=C/c1ccc2ccccc2n1
IC50 (LNCaP [1]): 16 µM | IC50 (PC-3): 21 µM | Activity (LNCaP [2]): Active | Activity (LNCaP [3]): Dose-dependent effect | Activity (LNCaP [5]): inactive

Structure (SMILES): O=C(N/N=C/c1ccc2ccccc2n1)c1ccccc1O
IC50 (LNCaP [1]): 20 µM | IC50 (PC-3): 31 µM

Structure (SMILES): O=C(N/N=C/c1ccc2ccccc2n1)c1ccccc1
IC50 (LNCaP [1]): 20 µM | IC50 (PC-3): 25 µM
